Published values gathered from unrelated publications.
Protocols differ between the studies behind these lines.
Cnr1: Cannabinoid receptor 1 (Cnr1, Rattus norvegicus, UniProt P20272)
Slc6a3: Sodium-dependent dopamine transporter (Slc6a3, Rattus norvegicus, UniProt P23977)
Botulinum neurotoxin type A protease: Botulinum neurotoxin type A, protease (Clostridium botulinum, UniProt P0DPI0)
NA: Neuraminidase (NA, Influenza A virus, UniProt Q9IGQ6)

Structure (SMILES) | target | assay | conditions | quantity | value
CC(C)(C)C(NC(=O)c1cn(CCCCCF)c2ccccc12)C(=O)O (stereo not shown) | Cnr1 | ligand displacement, radioligand | cell membranes | IC50 | 3.34 µM
CC(Cc1cccc(Cl)c1)NC(C)(C)C (stereo not shown) | Slc6a3 | transporter uptake, inhibitor, radiometric |  | IC50 | 0.938 µM
O=C1C=CC(=O)N1Cc1ccc(Cl)cc1Cl | Botulinum neurotoxin type A protease | enzyme activity, inhibitor |  | IC50 | 80 µM
CCOC(=O)C1C(OC(c2ccc(F)cc2)c2ccc(F)cc2)CC2CCC1N2CCN (racemic) | Slc6a3 | ligand displacement, radioligand | cell membranes | Ki | 17.2 nM
CC1=CC(=O)C2(O1)C(c1cc3oc(=O)c4cc(O)c(O)cc4c3c(=O)o1)=Cc1cc(O)c(O)cc12 (stereo not shown) | NA | enzyme activity, inhibitor |  | IC50 | 8.1 µM
COC(=O)C(NC(=O)c1cn(CCCCCF)c2ccccc12)C(C)(C)C (stereo not shown) | Cnr1 | ligand displacement, radioligand | cell membranes | IC50 | 0.002 µM
CCCCCCC(C)(C)c1cc(O)c2c(c1)OC(C)(C)[C@@H]1CC=C(C)C[C@@H]21 | Cnr1 | ligand displacement, radioligand |  | Ki | 0.9 nM
O=C1C=C(/C=C/c2ccc(O)c(O)c2)OC12C(c1cc3oc(=O)c4cc(O)c(O)cc4c3c(=O)o1)=Cc1cc(O)c(O)cc12 (stereo not shown) | NA | enzyme activity, inhibitor |  | IC50 | 8 µM
O=S(=O)(c1ccc(O)c2nc(Cl)ccc12)N1CCc2c(Cl)cccc21 | Botulinum neurotoxin type A protease | enzyme activity, inhibitor |  | IC50 | > 30 µM
CC(N)C(=O)c1cccc(Cl)c1 (stereo not shown) | Slc6a3 | transporter uptake, inhibitor, radiometric |  | IC50 | 0.399 µM
CN1[C@H]2CC[C@@H]1[C@@H](c1cc(-c3ccccc3)no1)[C@H](OC(c1ccc(F)cc1)c1ccc(F)cc1)C2 | Slc6a3 | ligand displacement, radioligand | cell membranes | Ki | 14 nM
CC(C)NC(C)C(=O)c1cccc(Cl)c1 (stereo not shown) | Slc6a3 | transporter uptake, inhibitor, radiometric |  | IC50 | 0.537 µM
CN(C)CCc1c[nH]c2ccccc12 | 5-hydroxytryptamine receptor 1B (HTR1B, Homo sapiens, UniProt P28222) | ligand displacement, radioligand |  | Ki | 130 nM
